According to ChEMBL document CHEMBL1134556, “(-)3-[4-[2-(Phenoxazin-10-yl)ethoxy]phenyl]-2-ethoxypropanoic acid [(-)DRF 2725]: a dual PPAR agonist with potent antihyperglycemic and lipid modulating activity” (J Med Chem, 2001):

What was measured:
Type in all cases: ADME, organism-based
[1] = Pharmacokinetic parameter in Male Wistar rats at 10 mg/kg oral administration.; design: dose 10 mg/kg, route oral; settings: rat, in vivo
Procedure, shortened: (§1)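 Male Wistar rats; oral arm fasted 14 h, dosed as suspension in 0.25% CMC; IV arm given via tail vein in DMSO 6.6%/Cremophor ELP 6.6%/ethanol 3.3%/saline 83.3%. Retro-orbital blood drawn at 0.05, 0.5, 1, 2, 4, 6, 8, 10 and 21 h. Parameters include AUC0-∞, Cmax, Tmax, Kel, T1/2, Vd, Cl, f. Mean ± SD, n = 4.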

[2] = (§2) Pharmacokinetic parameter in Male Wistar rats at 3 mg/kg intravenous administration.; design: dose 3 mg/kg, route intravenous; settings: rat, in vivo; procedure, shortened: as §1
Rattus norvegicus = assay: as §2; design: dose 3 mg/kg, route intravenous; settings: in vivo; procedure, shortened: as §1

AUC [1]: 71400 ng·h/mL
Cmax [1]: 17200 ng/mL
Tmax [1]: 1.5 h
bioavailability [1]: 77%
half-life [1]: 2.81 h
k el [1]: 6.94e-05 s⁻¹
AUC [2]: 27800 ng·h/mL
Cmax [2]: 18300 ng/mL
clearance [2]: 0.355 mL/min
half-life [2]: 4.69 h
k el [2]: 4.17e-05 s⁻¹
Vd (Rattus norvegicus): 36.92 mL
SMILES: CCO[C@@H](Cc1ccc(OCCN2c3ccccc3Oc3ccccc32)cc1)C(=O)O [RAGAGLITAZAR]
